Marks after values point to notes of the source that are not given here.
What was measured:
[1] = SAD study: plasma pharmacokinetics; assay type: in vivo, human; conditions: for plasma concentrations: SAD 5 mg, below the LLOQ
Outline: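 Healthy males aged 18–55 got single oral doses in six SAD cohorts (5–600 mg), 6 active and 2 placebo per cohort, all fasted. Plasma was drawn pre-dose and at 1, 2, 3, 4, 6, 8, 12, 18, 24, 36, 48, 60 and 72 h; 96 h only for dose levels 4–6. LC–MS/MS, LLOQ 2 ng/mL. Non-compartmental parameters; AUC excluded when extrapolation exceeded 30%.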

[2] = system: collagen-induced arthritis mouse model; conditions: cited from earlier work
[3] = cited from earlier work

CN1C(=O)c2cccc(OC(F)F)c2[C@H]2C[C@@H]1c1nc3ccc(-c4cnc(C5(N)CCC5)nc4)cc3n12 [Balinatunfib]
plasma concentrations [1]: < 2 ng/mL | plasma concentrations ([1]; listed as balinatunfib): In the SAD study, all doses were administered under fasted conditions. The PK parameters were not calculable for any participant receiving a single dose of 5 mg balinatunfib, as all concentrations were below the LLOQ (2 ng/mL). | C max, geometric mean ([1]; SAD 20 mg fasted): (5.12) [24] ng/mL | C max, mean ± SD ([1]; SAD 20 mg fasted): 5.25 ± 1.24 ng/mL | t last, median ([1]; SAD 20 mg fasted): 18.05 h | t max, median ([1]; SAD 20 mg fasted): 5.00 h | AUC (0 to infinity), mean ([1]; SAD 20 mg fasted, n = 1): 101 ^b ± NC ng·h/mL | t 1/2z, geometric mean ([1]; SAD 20 mg fasted, n = 5): (13.6) [48] h | t 1/2z, mean ([1]; SAD 20 mg fasted, n = 5): 15.0 ^c ± 7.21 h | AUC (0 to infinity), geometric mean ([1]; SAD 60 mg fasted): (409) [25] ng·h/mL | AUC (0 to infinity), mean ± SD ([1]; SAD 60 mg fasted): 420 ± 103 ng·h/mL | C max, geometric mean ([1]; SAD 60 mg fasted): (20.5) [24] ng/mL | C max, mean ± SD ([1]; SAD 60 mg fasted): 21.0 ± 5.08 ng/mL | t 1/2z, geometric mean ([1]; SAD 60 mg fasted): (20.9) [28] h | t 1/2z, mean ± SD ([1]; SAD 60 mg fasted): 21.6 ± 6.14 h | t last, median ([1]; SAD 60 mg fasted): 48.00 h | t max, median ([1]; SAD 60 mg fasted): 2.50 h | AUC (0 to infinity), geometric mean ([1]; SAD 180 mg fasted): (2,330) [32] ng·h/mL | AUC (0 to infinity), mean ± SD ([1]; SAD 180 mg fasted): 2,450 ± 782 ng·h/mL | C max, geometric mean ([1]; SAD 180 mg fasted): (117) [36] ng/mL | C max, mean ± SD ([1]; SAD 180 mg fasted): 122 ± 43.7 ng/mL | t 1/2z, geometric mean ([1]; SAD 180 mg fasted): (27.1) [17] h | t 1/2z, mean ± SD ([1]; SAD 180 mg fasted): 27.4 ± 4.74 h | t last, median ([1]; SAD 180 mg fasted): 96.21 h | t max, median ([1]; SAD 180 mg fasted): 2.50 h | AUC (0 to infinity), geometric mean ([1]; SAD 400 mg fasted): (4,220) [49] ng·h/mL | AUC (0 to infinity), mean ± SD ([1]; SAD 400 mg fasted): 4,580 ± 2,240 ng·h/mL | C max, geometric mean ([1]; SAD 400 mg fasted): (261) [49] ng/mL | C max, mean ± SD ([1]; SAD 400 mg fasted): 285 ± 139 ng/mL | t 1/2z, geometric mean ([1]; SAD 400 mg fasted): (24.0) [26] h | t 1/2z, mean ± SD ([1]; SAD 400 mg fasted): 24.7 ± 6.47 h | t last, median ([1]; SAD 400 mg fasted): 96.16 h | t max, median ([1]; SAD 400 mg fasted): 3.00 h | AUC (0 to infinity), geometric mean ([1]; SAD 600 mg fasted): (8,900) [37] ng·h/mL | AUC (0 to infinity), mean ± SD ([1]; SAD 600 mg fasted): 9,640 ± 3,540 ng·h/mL | C max, geometric mean ([1]; SAD 600 mg fasted): (483) [39] ng/mL | C max, mean ± SD ([1]; SAD 600 mg fasted): 525 ± 206 ng/mL | t 1/2z, geometric mean ([1]; SAD 600 mg fasted): (23.9) [22] h | t 1/2z, mean ± SD ([1]; SAD 600 mg fasted): 24.4 ± 5.43 h | t last, median ([1]; SAD 600 mg fasted): 96.01 h | t max, median ([1]; SAD 600 mg fasted): 3.00 h | average free efficacious exposure in mice ([2]; collagen-induced arthritis mouse model): 24 nM | efficacy in collagen-induced arthritis mouse model ([2]; in vivo): antibody‐like efficacy | bioavailability ([3]; across animal species): moderate to high | fraction unbound ([3]; preclinical studies): high | tissue distribution ([3]; preclinical studies): high
